Results taken from ChEMBL document CHEMBL1649560, “Beta-lactamase-mediated beta-lactam resistance in Campylobacter species: prevalence of Cj0299 (bla OXA-61) and evidence for a novel beta-Lactamase in C. jejuni” (2009).
≈ marks a conversion by molar mass, not a printed value.

Assays:
Format in all cases: functional
Campylobacter jejuni [1] = assay: Antibacterial activity against bla gene-negative and nitrocefin reaction-positive beta-lactamase harboring Campylobacter jejuni isolate P854 by NCCLS agar doubling dilution method
Method in brief: (§1)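 MICs of β-lactams by agar doubling dilution following the NCCLS (CLSI) Campylobacter Working Group procedure, with C. jejuni NCTC 11168 and C. coli NCTC 11366 as controls. Isolates were from UK poultry flocks. β-Lactamase status was set by Cj0299 PCR (281-bp amplimer) and by a nitrocefin colour change of sonicated lysate within 5 min, or within 30 min on repeat.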

Campylobacter coli [2] = assay: Antibacterial activity against bla-positive and beta-lactamase-weakly positive Campylobacter coli isolate P1627 by NCCLS agar doubling dilution method
Method in brief: (§2)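 MICs by agar doubling dilution per the NCCLS (now CLSI) Campylobacter Working Group method. Isolates came from UK chicken flocks (feces, ceca or farm environment), 2000–2006. C. jejuni NCTC 11168 and C. coli NCTC 11366 served as control strains. The ampicillin resistance cutoff was 8 μg/ml; BSAC/CLSI Enterobacteriaceae guidelines were used for other agents.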

Campylobacter coli [3] = assay: Antibacterial activity against Campylobacter coli by NCCLS agar doubling dilution method
Method in brief: (§3)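 MICs by agar doubling dilution following the NCCLS (CLSI) Campylobacter Working Group procedure, applied to ampicillin- and amoxicillin-resistant isolates from UK chicken flocks (2000–2006). C. jejuni NCTC 11168 and C. coli NCTC 11366 served as control strains. Resistance was called at an ampicillin cutoff of 8 μg/ml. Other agents were judged against Enterobacteriaceae guidelines (BSAC, CLSI).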

Campylobacter jejuni [4] = assay: Antibacterial activity against Campylobacter jejuni isolate P1093 harboring blaOXA-61::cat gene by NCCLS agar doubling dilution method
Method in brief: (§4)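 Agar doubling dilution MICs (NCCLS/CLSI Campylobacter Working Group method) against Cj0299-inactivated mutants. Mutants were made by transforming the C. jejuni isolate with pCI and selecting on Mueller-Hinton agar with 10 μg/ml chloramphenicol for 3–5 days. Chromosomal insertion was confirmed by PCR with Cj0299 and cat primers.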

Campylobacter jejuni [5] = assay: Antibacterial activity against bla gene-positive and nitrocefin reaction-positive beta-lactamase harboring Campylobacter jejuni isolate P1650 by NCCLS agar doubling dilution method; method in brief: as §1
Campylobacter jejuni [6] = assay: Antibacterial activity against bla gene-positive and nitrocefin reaction-positive beta-lactamase harboring Campylobacter jejuni isolate P338 by NCCLS agar doubling dilution method; method in brief: as §2
Campylobacter jejuni [7] = assay: Antibacterial activity against bla gene-positive and nitrocefin reaction-positive beta-lactamase harboring Campylobacter jejuni isolate P1093 by NCCLS agar doubling dilution method; method in brief: as §1
Campylobacter jejuni [8] = assay: Antibacterial activity against bla gene-positive and nitrocefin reaction-positive beta-lactamase harboring Campylobacter jejuni isolate P1730 by NCCLS agar doubling dilution method; method in brief: as §2
Campylobacter jejuni [9] = assay: Antibacterial activity against bla gene-negative and nitrocefin reaction-negative beta-lactamase harboring Campylobacter jejuni isolate P835 by NCCLS agar doubling dilution method; method in brief: as §1
Campylobacter jejuni [10] = assay: Antibacterial activity against Campylobacter jejuni isolate P270 harboring blaOXA-61::cat gene by NCCLS agar doubling dilution method
Campylobacter jejuni [11] = assay: Antibacterial activity against bla gene-positive and nitrocefin reaction-negative beta-lactamase harboring Campylobacter jejuni NCTC 11168 by NCCLS agar doubling dilution method; method in brief: as §1
Campylobacter jejuni [12] = assay: Antibacterial activity against bla gene-positive and nitrocefin reaction-negative beta-lactamase harboring Campylobacter jejuni isolate P1698 by NCCLS agar doubling dilution method; method in brief: as §1
Campylobacter coli [13] = assay: Antibacterial activity against bla gene-positive and nitrocefin reaction-positive beta-lactamase harboring Campylobacter coli isolate P1826 by NCCLS agar doubling dilution method; method in brief: as §1
Campylobacter jejuni [14] = assay: Antibacterial activity against Campylobacter jejuni assessed as resistant isolates by NCCLS agar doubling dilution method
Method in brief: (§5)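 MICs by agar doubling dilution following the NCCLS (CLSI) Campylobacter Working Group procedure, with C. jejuni NCTC 11168 and C. coli NCTC 11366 as controls. Isolates came from UK chicken flocks, 2000–2006. Isolates were designated resistant at an ampicillin cutoff of 8 μg/ml. Enterobacteriaceae guidelines (BSAC, CLSI) were used as reference for the other agents.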

Campylobacter coli [15] = assay: Antibacterial activity against bla gene-positive and nitrocefin reaction-positive beta-lactamase harboring Campylobacter coli isolate P321 by NCCLS agar doubling dilution method; method in brief: as §1
Campylobacter jejuni [16] = assay: Antibacterial activity against bla gene-negative and nitrocefin reaction-positive beta-lactamase harboring Campylobacter jejuni isolate P843 by NCCLS agar doubling dilution method; method in brief: as §1
Campylobacter jejuni [17] = assay: Antibacterial activity against Campylobacter jejuni isolate P338 harboring blaOXA-61::cat gene by NCCLS agar doubling dilution method; method in brief: as §4
Campylobacter jejuni [18] = assay: Antibacterial activity against bla gene-positive and nitrocefin reaction-positive beta-lactamase harboring Campylobacter jejuni isolate P790 by NCCLS agar doubling dilution method; method in brief: as §2
Campylobacter jejuni [19] = assay: Antibacterial activity against bla gene-positive and nitrocefin reaction-positive beta-lactamase harboring Campylobacter jejuni isolate P285 by NCCLS agar doubling dilution method; method in brief: as §2
Campylobacter jejuni [20] = assay: Antibacterial activity against bla gene-positive and nitrocefin reaction-positive beta-lactamase harboring Campylobacter jejuni isolate P316 by NCCLS agar doubling dilution method; method in brief: as §2
Campylobacter jejuni [21] = assay: Antibacterial activity against bla gene-positive and nitrocefin reaction-positive beta-lactamase harboring Campylobacter jejuni isolate P305 by NCCLS agar doubling dilution method; method in brief: as §2
Campylobacter jejuni [22] = assay: Antibacterial activity against bla gene-positive and nitrocefin reaction-positive beta-lactamase harboring Campylobacter jejuni isolate P1618 by NCCLS agar doubling dilution method; method in brief: as §1
Campylobacter jejuni [23] = assay: Antibacterial activity against Campylobacter jejuni by NCCLS agar doubling dilution method; method in brief: as §3
Campylobacter jejuni [24] = assay: Antibacterial activity against bla gene-positive and nitrocefin reaction-negative beta-lactamase harboring Campylobacter jejuni isolate P1699 by NCCLS agar doubling dilution method; method in brief: as §1
Campylobacter coli [25] = assay: Antibacterial activity against Campylobacter coli assessed as resistant isolates by NCCLS agar doubling dilution method; method in brief: as §5
Campylobacter jejuni [26] = assay: Antibacterial activity against bla gene-negative and nitrocefin reaction-negative beta-lactamase harboring Campylobacter jejuni isolate P1962 by NCCLS agar doubling dilution method; method in brief: as §1
Campylobacter jejuni [27] = assay: Antibacterial activity against bla gene-positive and nitrocefin reaction-positive beta-lactamase harboring Campylobacter jejuni isolate P286 by NCCLS agar doubling dilution method; method in brief: as §2
Campylobacter jejuni [28] = assay: Antibacterial activity against bla gene-negative and nitrocefin reaction-negative beta-lactamase harboring Campylobacter jejuni isolate P850 by NCCLS agar doubling dilution method; method in brief: as §1

CC1(C)S[C@@H]2[C@H](NC(=O)[C@H](N)c3ccccc3)C(=O)N2[C@H]1C(=O)O [AMPICILLIN]
MIC (Campylobacter jejuni [1]): 128 µg/mL (≈ 366 µM)
MIC (Campylobacter coli [2]): 32 µg/mL (≈ 91.6 µM)
MIC50 (Campylobacter coli [3]): 64 µg/mL (≈ 183 µM)
MIC90 (Campylobacter coli [3]): 128 µg/mL (≈ 366 µM)
MIC (Campylobacter jejuni [4]): 2 µg/mL (≈ 5.72 µM)
MIC (Campylobacter jejuni [5]): 64 µg/mL (≈ 183 µM)
MIC (Campylobacter jejuni [6]): 64 µg/mL (≈ 183 µM)
MIC (Campylobacter jejuni [7]): 128 µg/mL (≈ 366 µM)
MIC (Campylobacter jejuni [8]): 64 µg/mL (≈ 183 µM)
MIC (Campylobacter jejuni [9]): 2 µg/mL (≈ 5.72 µM)
MIC (Campylobacter jejuni [10]): 0.5 µg/mL (≈ 1.43 µM)
MIC (Campylobacter jejuni [11]): 4 µg/mL (≈ 11.4 µM)
MIC (Campylobacter jejuni [12]): 128 µg/mL (≈ 366 µM)
MIC (Campylobacter coli [13]): 128 µg/mL (≈ 366 µM)
Activity (Campylobacter jejuni [14]): 47.5%
MIC (Campylobacter coli [15]): 128 µg/mL (≈ 366 µM)
MIC (Campylobacter jejuni [16]): 32 µg/mL (≈ 91.6 µM)
MIC (Campylobacter jejuni [17]): 2 µg/mL (≈ 5.72 µM)
MIC (Campylobacter jejuni [18]): 64 µg/mL (≈ 183 µM)
MIC (Campylobacter jejuni [19]): 64 µg/mL (≈ 183 µM)
MIC (Campylobacter jejuni [20]): 64 µg/mL (≈ 183 µM)
MIC (Campylobacter jejuni [21]): 64 µg/mL (≈ 183 µM)
MIC (Campylobacter jejuni [22]): 64 µg/mL (≈ 183 µM)
MIC50 (Campylobacter jejuni [23]): 64 µg/mL (≈ 183 µM)
MIC90 (Campylobacter jejuni [23]): 128 µg/mL (≈ 366 µM)
MIC (Campylobacter jejuni [24]): 64 µg/mL (≈ 183 µM)
Activity (Campylobacter coli [25]): 67.4%
MIC (Campylobacter jejuni [26]): 2 µg/mL (≈ 5.72 µM)
MIC (Campylobacter jejuni [27]): 64 µg/mL (≈ 183 µM)
MIC (Campylobacter jejuni [28]): 32 µg/mL (≈ 91.6 µM)
